ChEMBL document CHEMBL1154778, “Synthesis and biological evaluation of C-5 methyl substituted 4-arylthio and 4-aryloxy-3-Iodopyridin-2(1H)-one type anti-HIV agents” (J Med Chem, 2009)

Key:
[1] = test system: Human immunodeficiency virus 1; experiment: Antiviral activity against HIV1 HXB2 harboring 101E and K103N mutant reverse transcriptase infected in human MT4 cells after 5 days by MTT assay; assay type: functional, organism-based; details: Human immunodeficiency virus 1, HXB2, MT4, 120 h
Summary of the method: (§1)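 Mutant viruses were made by recombining the mutant PR-RT sequence into a PR-RT-deleted HIV-1 HXB2 proviral clone. MT4 cells were grown in RPMI 1640 with 10% FCS and antibiotics. Virus at 200 CCID50/well and 30000 cells/well were incubated with varied compound concentrations for 5 days at 37 °C, 5% CO2. MTT viability gave IC50, the concentration giving 50% infection versus the drug-free control.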

[2] = test system: Human immunodeficiency virus 1; experiment: Ratio of compound IC50 to efavirenz IC50 for HIV1 HXB2 harboring Y181C mutant reverse transcriptase infected in human MT4 cells; assay type: functional
[3] = test system: Human immunodeficiency virus 1; experiment: Antiviral activity against HIV1 HXB2 harboring 227C mutant reverse transcriptase infected in human MT4 cells after 5 days by MTT assay; assay type: functional, organism-based; details: Human immunodeficiency virus 1, HXB2, MT4, 120 h; summary of the method: as §1
[4] = Selectivity index, ratio of CC50 for human MT4 cells to IC50 for HIV-1 LAI harboring wild type reverse transcriptase infected in human MT4 cells; assay type: functional
Summary of the method: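 Cytotoxicity was measured in mock-infected MT4 cultures (30000 cells/well) given the same compound concentration range, run in parallel with the infected cultures for 5 days at 37 °C, 5% CO2, with MTT viability. CC50 was the concentration reducing viability by 50% versus the drug-free control. SI was CC50 divided by IC50 against HIV-1 LAI.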

[5] = test system: Human immunodeficiency virus 1; experiment: Antiviral activity against HIV1 HXB2 harboring 100I mutant reverse transcriptase infected in human MT4 cells after 5 days by MTT assay; assay type: functional, organism-based; details: Human immunodeficiency virus 1, HXB2, MT4, 120 h; summary of the method: as §1
[6] = test system: Human immunodeficiency virus 1; experiment: Antiviral activity against HIV1 HXB2 harboring 190S mutant reverse transcriptase infected in human MT4 cells after 5 days by MTT assay; assay type: functional, organism-based; details: Human immunodeficiency virus 1, HXB2, MT4, 120 h; summary of the method: as §1
[7] = test system: Human immunodeficiency virus 1; experiment: Antiviral activity against HIV1 HXB2 harboring 101E mutant reverse transcriptase infected in human MT4 cells after 5 days by MTT assay; assay type: functional, organism-based; details: Human immunodeficiency virus 1, HXB2, MT4, 120 h; summary of the method: as §1
[8] = test system: Human immunodeficiency virus 1; experiment: Antiviral activity against HIV1 HXB2 harboring 138K mutant reverse transcriptase infected in human MT4 cells after 5 days by MTT assay; assay type: functional, organism-based; details: Human immunodeficiency virus 1, HXB2, MT4, 120 h; summary of the method: as §1
[9] = test system: Human immunodeficiency virus 1; experiment: Antiviral activity against HIV1 HXB2 harboring 179E mutant reverse transcriptase infected in human MT4 cells after 5 days by MTT assay; assay type: functional, organism-based; details: Human immunodeficiency virus 1, HXB2, MT4, 120 h; summary of the method: as §1
[10] = test system: Human immunodeficiency virus 1; experiment: Antiviral activity against HIV1 HXB2 harboring 227L and 106A mutant reverse transcriptase infected in human MT4 cells after 5 days by MTT assay; assay type: functional, organism-based; details: Human immunodeficiency virus 1, HXB2, MT4, 120 h; summary of the method: as §1
[11] = test system: Human immunodeficiency virus 1; experiment: Ratio of efavirenz IC50 to compound IC50 for HIV1 HXB2 harboring Y188L mutant reverse transcriptase infected in human MT4 cells; assay type: functional
[12] = test system: Human immunodeficiency virus 1; experiment: Ratio of efavirenz IC50 to compound IC50 for HIV1 HXB2 harboring K103N mutant reverse transcriptase infected in human MT4 cells; assay type: functional
[13] = test system: Human immunodeficiency virus 1; experiment: Antiviral activity against HIV1 HXB2 harboring 106A mutant reverse transcriptase infected in human MT4 cells after 5 days by MTT assay; assay type: functional, organism-based; details: Human immunodeficiency virus 1, HXB2, MT4, 120 h; summary of the method: as §1
[14] = test system: Human immunodeficiency virus 1; experiment: Antiviral activity against HIV1 HXB2 harboring Y188L mutant reverse transcriptase infected in human MT4 cells after 5 days by MTT assay; assay type: functional, organism-based; details: Human immunodeficiency virus 1, HXB2, MT4, 120 h; summary of the method: as §1
[15] = test system: Human immunodeficiency virus 1; experiment: Antiviral activity against HIV1 HXB2 harboring 190A mutant reverse transcriptase infected in human MT4 cells after 5 days by MTT assay; assay type: functional, organism-based; details: Human immunodeficiency virus 1, HXB2, MT4, 120 h; summary of the method: as §1
[16] = test system: Human immunodeficiency virus 1; experiment: Antiviral activity against HIV1 HXB2 harboring Y181C mutant reverse transcriptase infected in human MT4 cells after 5 days by MTT assay; assay type: functional, organism-based; details: Human immunodeficiency virus 1, HXB2, MT4, 120 h; summary of the method: as §1
[17] = test system: Human immunodeficiency virus 1; experiment: Antiviral activity against HIV1 HXB2 harboring K103N mutant reverse transcriptase infected in human MT4 cells after 5 days by MTT assay; assay type: functional, organism-based; details: Human immunodeficiency virus 1, HXB2, MT4, 120 h; summary of the method: as §1
[18] = test system: Human immunodeficiency virus 1; experiment: Antiviral activity against HIV1 HXB2 harboring K103N and Y181C mutant reverse transcriptase infected in human MT4 cells after 5 days by MTT assay; assay type: functional, organism-based; details: Human immunodeficiency virus 1, HXB2, MT4, 120 h; summary of the method: as §1
[19] = test system: Human immunodeficiency virus 1; experiment: Antiviral activity against HIV-1 LAI harboring wild type reverse transcriptase infected in human MT4 cells after 5 days by MTT assay; assay type: functional, organism-based; details: Human immunodeficiency virus 1, LAI, MT4, 120 h
Summary of the method: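 MT4 cells were kept in RPMI 1640 with 10% fetal calf serum and antibiotics at 37 °C, 5% CO2. A range of compound concentrations was incubated with HIV-1 LAI at 200 CCID50/well and 30000 MT4 cells/well for 5 days at 37 °C. Cell viability was read by MTT, and IC50 was the concentration giving 50% infection versus the drug-free control.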

[20] = test system: Human immunodeficiency virus 1; experiment: Antiviral activity against HIV1 HXB2 harboring 100I and K103N mutant reverse transcriptase infected in human MT4 cells after 5 days by MTT assay; assay type: functional, organism-based; details: Human immunodeficiency virus 1, HXB2, MT4, 120 h; summary of the method: as §1
[21] = test system: Human immunodeficiency virus 1; experiment: Ratio of efavirenz IC50 to compound IC50 for HIV1 HXB2 harboring 100I and K103N mutant reverse transcriptase infected in human MT4 cells; assay type: functional

Row | SMILES | IC50 [1] [nM] | IC50 [3] [nM] | Ratio CC50/IC50 [4] | IC50 [5] [nM] | IC50 [6] [nM] | IC50 [7] [nM] | IC50 [8] [nM] | IC50 [9] [nM] | IC50 [10] [nM] | IC50 [13] [nM] | IC50 [14] [nM] | IC50 [15] [nM] | IC50 [16] [nM] | IC50 [17] [nM] | IC50 [18] [nM] | IC50 [19] [nM] | IC50 [20] [nM] | further results
1 | CCc1c(C)[nH]c(=O)c(I)c1Oc1cc(C)cc(C)c1 | 15.8 | 63.1 | 9000 | 6.31 | 1.99 | 6.31 | 3.98 | 1.99 | 398 | 5.01 | – | – | – | – | – | – | – | Ratio IC50 [2]: 10; Ratio IC50 [11]: 3; Ratio IC50 [12]: 10
2 | CCc1c(C)[nH]c(=O)c(N(C)C)c1Cc1cc(C)cc(C)c1 | – | – | 12589 | 50.1 | – | 15.8 | – | – | – | 39.8 | 251 | 63.1 | 100 | 31.6 | 794 | 7.94 | – | –
3 | CCc1c(C)[nH]c(=O)c(N(C)C)c1C(=O)c1cc(C)cc(C)c1 | 12.6 | 631 | 2512 | 6.31 | 3.98 | 7.94 | 6.31 | 2.51 | 398 | 6.31 | 158 | 12.6 | 63.1 | 10 | 158 | 3.98 | 39.8 | –
4 | Cc1cc(C)cc(Oc2c(CSCc3ccco3)c(C)[nH]c(=O)c2I)c1 | 3.98 | 39.8 | >79433 | 6.31 | 1.25 | 6.31 | 1.25 | 1 | 125 | 1.58 | 31.6 | 3.16 | 5 | 1 | 5.01 | 1.25 | 31.6 | –
5 | Cc1cc(C)cc(Oc2c(CSCc3csc(C)n3)c(C)[nH]c(=O)c2I)c1 | – | 39.8 | >100000 | 3.16 | – | – | – | – | – | – | 7.9 | – | 6.3 | 1 | – | 1 | 158 | EC50 [10]: 158 nM
6 | COCCSCc1c(C)[nH]c(=O)c(I)c1Oc1cc(C)cc(C)c1 | – | 199 | >50119 | 10 | – | – | – | – | 199 | – | 31.6 | – | 7.94 | 1.58 | – | 1.99 | – | –
7 | Cc1cc(C)cc(Oc2c(Cn3ccnc3)c(C)[nH]c(=O)c2I)c1 | 28.6 | – | >50118 | 6.31 | 2.2 | 9.2 | 11.2 | 5.1 | – | 3.7 | 31.6 | 8 | 10 | 2.51 | 71.2 | 1.99 | 23.7 | –
8 | Cc1cc(C)cc(Sc2c(CSCc3cccs3)c(C)[nH]c(=O)c2I)c1 | – | – | >10000 | – | – | – | – | – | – | – | 794 | – | 39.8 | 10 | – | 10 | – | –
9 | Cc1cc(C)cc(Sc2c(Cn3cc(Br)cn3)c(C)[nH]c(=O)c2I)c1 | – | – | >10000 | – | – | – | – | – | – | – | 316 | – | 39.8 | 5.01 | – | 10 | – | –
10 | Cc1cc(C)cc(Sc2c(Cn3ncnn3)c(C)[nH]c(=O)c2I)c1 | 5 | 50.1 | >158489 | 1.25 | 0.3 | 3.3 | 2.6 | 0.8 | 50.1 | 0.6 | 31.6 | 1 | 10 | 1.25 | 32.9 | 0.63 | 3.98 | –
11 | CC(=O)c1c(C)cn(Cc2c(C)[nH]c(=O)c(I)c2Sc2cc(C)cc(C)c2)c1C | – | – | 5012 | – | – | – | – | – | – | – | 199 | – | 63 | 50.1 | – | 10 | – | –
12 | Cc1cc(C)cc(Oc2c(Cn3cnnn3)c(C)[nH]c(=O)c2I)c1 | 4.6 | 2.6 | >100000 | 4 | 0.4 | 4 | 3.9 | 1.4 | 3.8 | 2 | 10.3 | 3.7 | 5.9 | 1.4 | 17.4 | 0.79 | 4.7 | –
13 | CCSCc1c(C)[nH]c(=O)c(I)c1Oc1cc(C)cc(C)c1 | 19.9 | 199 | >79433 | 7.94 | 10 | 19.9 | 25.1 | 10 | 125 | 7.94 | 31.6 | 19.9 | 6.3 | 6.3 | 19.9 | 1.25 | 15.8 | –
14 | Cc1cc(C)cc(Oc2c(CN3CCN(C(=O)c4ccco4)CC3)c(C)[nH]c(=O)c2I)c1 | – | – | 1585 | – | – | – | – | – | – | – | 158 | – | 125 | 25.1 | – | 10 | – | –
15 | Cc1cc(C)cc(Oc2c(Cn3cnc(C#N)c3C#N)c(C)[nH]c(=O)c2I)c1 | – | – | >10000 | – | – | – | – | – | – | – | 1000 | – | 199 | 31.6 | – | 10 | – | –
16 | Cc1cc(C)cc(Sc2c(Cn3cnnn3)c(C)[nH]c(=O)c2I)c1 | 1 | 31.6 | >79433 | 0.79 | 0.2 | 1.4 | 1.1 | 0.8 | 39.8 | 0.5 | 15.8 | 0.9 | 7.9 | 0.31 | 6.8 | 1.25 | 1.25 | Ratio IC50 [21]: 1000
17 | O=C1Nc2ccc(Cl)cc2[C@@](C#CC2CC2)(C(F)(F)F)O1 [EFAVIRENZ] | – | – | – | – | 251 | 6.3 | – | 5.01 | 25.1 | – | – | 10 | – | – | – | – | – | –
18 | Cc1ccnc2c1NC(=O)c1cccnc1N2C1CC1 [NEVIRAPINE] | – | 135 | – | – | 44 | – | 51 | 195 | 163 | – | 100000 | – | 10000 | – | 100000 | – | – | –
